Source: PubChem (several laboratories)
FLuc inhib CS: inhibits firefly luciferase, flagging false hits in luciferase inhibition screens; P08659; inhibition, % at 10 µM; actives 1.5% (n = 200,000); AID 1006; ATPLite firefly luciferase biochemical luminescence, 10 min;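 active = inhibition above about 50% when tested at 10 µM, limit read from the data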
Target sequence (P08659 whole entry, looked up): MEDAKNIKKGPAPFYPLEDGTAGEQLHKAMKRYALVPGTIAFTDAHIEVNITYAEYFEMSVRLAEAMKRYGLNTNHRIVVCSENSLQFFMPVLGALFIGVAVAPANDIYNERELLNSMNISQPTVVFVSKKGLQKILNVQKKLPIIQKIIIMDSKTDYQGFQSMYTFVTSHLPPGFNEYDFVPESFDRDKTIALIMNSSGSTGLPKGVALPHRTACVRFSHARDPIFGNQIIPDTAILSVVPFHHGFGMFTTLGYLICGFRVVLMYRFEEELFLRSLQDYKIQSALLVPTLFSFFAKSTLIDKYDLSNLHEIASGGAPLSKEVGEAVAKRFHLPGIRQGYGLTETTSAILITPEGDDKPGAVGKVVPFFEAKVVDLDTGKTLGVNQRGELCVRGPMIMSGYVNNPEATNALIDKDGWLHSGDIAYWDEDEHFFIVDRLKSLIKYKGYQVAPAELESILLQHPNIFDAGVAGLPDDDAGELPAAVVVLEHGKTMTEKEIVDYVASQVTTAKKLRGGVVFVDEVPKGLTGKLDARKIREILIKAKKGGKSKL
FLuc act counter: firefly luciferase counter-screen for stimulation assays; activation factor at 10 µM; 200,000 tested, under 10 active; AID 1027; ATPlite luciferase biochemical, luminescence, 10 min; 0 = ATP-free wells, 1 = DMSO control;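 active = luciferase activation factor, scaled between plate controls, of at least 2 with compound at 10 µM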
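System: luciferase plus luciferin reagent, cell-free; medium: PBS as buffer for the ATP substrate; dosing: test compounds dosed from 2 mM stocks in 100% DMSO; timing: 10 min post-reagent at room temperature; measured by: luminescence measurement of luciferase light output; evaluation: luciferase activation, seen as luminescence increase over controls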
PPC-1+TRAIL kill: PPC-1 cancer cell killing with TRAIL present. actives 0.41% (n = 220,000). PPC-1 cells + TRAIL, ATPLite viability luminescence. cell killing (% activity), % at 4 µM or 5 µM;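 active = cell killing above 50% in the first pass at 4 µM, then a duplicate retest at 5 µM averaging 50% or more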;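 note: plate controls were cells with TRAIL plus DMSO for no effect and medium-only wells lacking cells for full effect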
Wee1 degr inh: human Wee1 degradation inhibition, primary screen; HeLa Luc-Wee1K328M stability, luciferase luminescence; 100% = proteasome inhibitor MG132 effect; reporter increase, % at 5 µM; actives 1.2% (n = 220,000);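 active = activation above the mean of all tested compounds plus 3 SD, set per screening run, cut at about 8.8% in these data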;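 note: cells exposed to compound for 20 h before luminescence read; 0% = DMSO alone and 100% = MG132 at 30 µM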
PKD1 inh: PKD1 (human) kinase inhibition. inhibition, % (no concentration beside the values). Q15139. actives 0.056% (n = 200,000). PKD1 kinase fluorescence polarization assay. AID 797; in the data active = inhibition above about 50%
C8 TRAIL sens: caspase-8 TRAIL sensitization; actives 1% (n = 360,000); NB7+C8 cells + TRAIL, ATPlite viability luminescence; AID 624354; inhibition (viability loss, TRAIL sensitization), % at 10 µM;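 active = compounds causing at least 50% loss of cell viability in the single-dose screen, relative to plate controls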
Numbers without * were called inactive; . = no result given. Only some compounds are listed: those with a hit (about 2.2% of all), similar ones and a draw of the others.

SMILES	FLuc inhib CS	FLuc act counter	PPC-1+TRAIL kill	Wee1 degr inh	PKD1 inh	C8 TRAIL sens
COC(=O)N/N=C/c1c[nH]c2ccccc12	0.2	1	8.5	3.6	4.5	-3.0
CCOC(=O)N/N=C/c1cc(C)n(-c2ccccc2)c1C	37.9	0.6	17.7	4.3	-6.0	1.4
O=C1c2ccccc2C(=O)C1(CO)c1ccccc1	34.4	0.7	7.4	-2.0	-13.8	3.5
CCCCCCc1cc2cc(S(=O)(=O)c3ccc(F)c(Cl)c3)c(=O)oc2cc1O	-3.1	1	7.0	-3.2	-1.8	52.3*
Cc1ccc(/C=C/C(=O)Nc2ccc([N+](=O)[O-])cc2)o1	10.5	0.9	20.2	0.3	2.7	-3.3
Nc1nc2sc3c(c2cc1C(=O)NCC(=O)O)CCCC3	.	.	.	.	.	51.6*
O=C(N/N=C\c1ccc2c(c1)OCO2)c1ccco1	75.1*	0.2	15.5	2.9	-1.7	47.7
Cn1c2ccccc2c(=O)c2ccc(C#CC3(N)CCCCC3)cc21	.	.	.	.	.	29.8
c1ccc(-c2ncc(-c3ccn[nH]3)s2)cc1	66.4*	0.3	23.9	7.6	2.0	42.7
COc1cccc(CN(C)C(=O)c2cc(S(=O)(=O)NC3CCCCC3)ccc2C)c1OC	.	.	.	.	.	-1.1
CC(=O)N(C)c1ccc(N=Nc2ccc3ncccc3c2)cc1	.	.	.	.	.	62*
CCc1nnc(NC(=O)CSc2nnc(C)n2-c2ccc(C)cc2)s1	-2.5	1	33.7	-0.7	-4.9	-7.1
Cc1ccc(S(=O)(=O)NN2C(=O)c3ccccc3NC2c2ccccn2)cc1 (configuration not stated)	-0.8	1	-13.8	-1.6	-8.6	19.9
C=CCn1c(C)cc(C(=O)CN2NS(=O)(=O)c3ccccc3C2=O)c1C	55.4*	0.4	9.5	3.9	0.0	17.9
O=C(CNC(=O)c1ccc(Cl)cc1Cl)OCn1nnc2ccccc2c1=O	.	.	.	.	.	-20.2
COc1ccc(C(=O)Nc2nc3ccccc3s2)cc1	.	.	.	.	.	60*
c1ccc(CCNc2nc(-c3ccncc3)nc3ccccc23)cc1	.	.	21.0	4.1	.	13.3
O=c1c2ccccc2oc2ccc(C#CC3(O)CCCCC3)cc12	.	.	.	.	.	86.8*
CCCCN(C(=O)c1cc(S(=O)(=O)N2CCCCC2)ccc1Cl)c1c(N)n(CCC)c(=O)[nH]c1=O	.	.	.	.	.	-4.3
O=C(O)CCC(=O)N1CN2CN(C(=O)CCC(=O)O)CC([N+](=O)[O-])(C2)C1	.	.	2.2	2.0	.	-21.0
O=[N+]([O-])c1ccc(Cl)c(S(=O)(=O)Nc2ccc(-c3ccc(N4CCOCC4)nn3)cc2)c1	.	.	.	.	.	7.4
Cc1cc(C)c(C)c(S(=O)(=O)N2CCN(c3ncnc4ccccc34)CC2)c1C	.	.	.	.	.	54.8*
Nc1nc(N)c(N=Nc2ccccc2)c(=O)[nH]1	.	.	.	.	.	64.2*
Cc1ccc(Oc2ccc(NC(=O)c3ccco3)cc2)cc1	4.5	1	20.8	2.6	1.2	-7.2
CC(C)Oc1cccc(C(=O)C2CCCN(C(=O)CCc3cnn(C)c3)C2)c1 (configuration not stated)	.	.	.	.	.	14.7
SMILES	FLuc inhib CS	FLuc act counter	PPC-1+TRAIL kill	Wee1 degr inh	PKD1 inh	C8 TRAIL sens
O=c1ccc2cc(S(=O)(=O)Nc3ccc(Br)cc3)ccc2o1	.	.	.	.	.	13.2
Cc1ccc(OCCOC(=O)CN2C(=O)NC3(CCCC3)C2=O)cc1	.	.	.	.	.	7.3
CC(=O)CSc1ccc(-c2nc3ccccc3[nH]2)cn1	.	.	.	.	.	75.3*
Cc1cc(N)n(-c2nc3ccccc3s2)n1	75.1*	0.2	.	3.3	-1.7	48.5
COc1cccc(-c2cnc3c(NC=O)cc(-c4cccc(C(=O)N(C)C)c4)cn23)c1	.	.	.	.	.	-11.1
COC(=O)/C(C#N)=C/c1c[nH]c2ccccc12	-1.1	1	.	3.9	3.7	-1.4
Cc1c(C(=O)O)sc(S(=O)(=O)N2CCN(C(=O)Cc3ccc(F)cc3)CC2)c1C(=O)O	.	.	.	.	.	-15.2
Cc1nn(C)cc1/C=N/NC(=O)CSc1ccccn1	.	.	-2.5	-1.3	.	-3.2
Cc1ccc(C2=NN(C(=O)CCl)C(c3cccs3)C2)o1 (configuration not stated)	-0.7	1	-6.7	0.3	7.0	95.3*
COc1ccccc1N1CCN(C(=O)c2noc(C)c2[N+](=O)[O-])CC1	.	.	.	.	.	6.8
Cc1cc(-c2nnc(SCC(=O)Nc3nccs3)o2)no1	.	.	8.8	-2.6	.	-3.2
Cc1c(C(=O)Nc2ccccc2)csc1-c1ccccc1	82.4*	0.2	42.1	1.3	-11.5	66.9*
N#CC(=C1CCCC1)c1nc(-c2ccccc2)cs1	54.2*	0.5	29.8	0.2	-3.4	44.3
CCC(=O)Oc1ccc(-c2cnc3ccccc3n2)cc1	63.6*	0.4	32.2	2.0	6.1	12.6
O=c1oc(-c2ccccc2)nc2sc3c(c12)CCC3	25.6	0.7	19.2	0.9	-1.1	-0.1
COCCCNC(=O)Nc1ccc(F)cc1F	-7.9	1.1	16.4	-1.6	5.3	11.9
O=Cc1c(-c2ccccc2)cc2oc3ccccc3cc1-2	.	.	.	.	.	51.4*
COc1ccc(NCC(=O)N/N=C/C2CCCCC2)cc1	.	.	4.5	-0.9	.	0.2
O=C(NCCc1cnccn1)C1CCC(=O)N(Cc2ccc(Cl)cc2)C1 (configuration not stated)	.	.	.	.	.	-20.6
O=S(=O)(c1ccccc1)N1CCCC1c1cccs1 (configuration not stated)	.	.	8.1	10.2*	.	7.1
CCCCNC(=O)Cn1cnc([N+](=O)[O-])n1	-9.8	1.1	14.7	-3.6	-4.2	-6.9
COC(=O)c1ccc(NC(=O)Nc2ccc(F)cc2)cc1	14.3	0.9	27.1	-0.6	-16.1	13.7
COc1ccc(C=NNC(=O)NN=Cc2ccc(OC)c(OC)c2)cc1OC	.	.	.	.	.	71.5*
COc1ccc(Nc2ncnc3c2oc2ccccc23)cc1	7.7	0.9	10.0	10.3*	3.3	4.5
COc1cccc(CN(C)CC(=O)Nc2cc3oc4ccccc4c3cc2OC)c1	2.3	1	6.1	9.9*	3.7	18.4
Cc1ccccc1C(=O)NC(=S)N(C)CCc1ccccn1	-8.1	1.1	10.8	1.4	-4.2	-13.7
CC(C)c1ccc(NC(=O)Nc2nc(C(N)COCc3ccccc3)cs2)cc1 (configuration not stated)	.	.	.	.	.	76.7*
CC(OC(=O)CCc1nc2ccccc2[nH]c1=O)c1ccccc1 (configuration not stated)	-6.2	1.1	11.5	10.7*	-3.2	-5.7
COCCCNc1ccn2nc(-c3ccccc3)cc2n1	.	.	.	.	.	52.6*
